Data taken from ChEMBL document CHEMBL2150901, “Synthesis and biological activity of tricyclic cycloalkylimidazo-, pyrimido- and diazepinopurinediones” (Eur J Med Chem, 2011).
pKi: −log10 of the molar value. The source made the active and inactive calls. The rule behind the calls is not given here.

Legend:
Mus musculus [1] = test: Anticonvulsant activity in F1 albino mouse assessed as protection against maximal electroshock-induced seizures at 300 mg/kg, ip after 0.5 hrs; assay type: functional, organism-based; set-up: dose 300 mg/kg
How it was run: (§1)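 Male albino F-1 mice (18–25 g), groups of 1–5 (rotorod 2–8). Compound given ip as a suspension in 0.5% methylcellulose at 30, 100 and 300 mg/kg. Seizures by maximal electroshock or subcutaneous pentylenetetrazole; neurotoxicity by rotorod. Read at 0.5 and 4 h, with some at 0.25, 1 and 2 h. Value is the minimum active dose, with protected (or toxic)/tested animals.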

Mus musculus [2] = test: Anticonvulsant activity in F1 albino mouse assessed as protection against subcutaneous pentylenetetrazole-induced seizures at 100 mg/kg, ip after 0.5 hrs; assay type: functional, organism-based; set-up: dose 100 mg/kg; how it was run: as §1
Rattus norvegicus [3] = test: Anticonvulsant activity in Sprague-Dawley albino rat assessed as protection against maximal electroshock-induced seizures at 30 mg/kg, po after 2 hrs; assay type: functional, organism-based; set-up: dose 30 mg/kg
How it was run: (§2)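 Male Sprague-Dawley albino rats (100–150 g), groups of 4. Oral suspension in 0.5% methylcellulose/water. Protection assessed by maximal electroshock or subcutaneous pentylenetetrazole; motor impairment by rotorod. Time points 0.25–4 h. Value is protected (or toxic)/tested animals.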

Rattus norvegicus [4] = test: Anticonvulsant activity in Sprague-Dawley albino rat assessed as protection against subcutaneous pentylenetetrazole-induced seizures at 50 mg/kg, po after 1 hr; assay type: functional, organism-based; set-up: dose 50 mg/kg; how it was run: as §2
Rattus norvegicus [5] = test: Neurotoxicity in Sprague-Dawley albino rat assessed as minimal motor impairment at 30 mg/kg, po after 1 hr by rotorod test; assay type: toxicity, organism-based; set-up: dose 30 mg/kg, route oral; conditions: in vivo; how it was run: as §2
Rattus norvegicus [6] = test: Anticonvulsant activity in Sprague-Dawley albino rat assessed as protection against subcutaneous pentylenetetrazole-induced seizures at 50 mg/kg, po after 0.5 hrs; assay type: functional, organism-based; set-up: dose 50 mg/kg; how it was run: as §2
Mus musculus [7] = test: Neurotoxicity in F1 albino mouse assessed as minimal motor impairment at 300 mg/kg, ip after 4 hrs by rotorod test; assay type: toxicity, organism-based; set-up: dose 300 mg/kg, route intraperitoneal; conditions: in vivo; how it was run: as §1
Rattus norvegicus [8] = test: Anticonvulsant activity in Sprague-Dawley albino rat assessed as protection against maximal electroshock-induced seizures at 30 mg/kg, po after 1 hr; assay type: functional, organism-based; set-up: dose 30 mg/kg; how it was run: as §2
Mus musculus [9] = test: Neurotoxicity in F1 albino mouse assessed as minimal motor impairment at 300 mg/kg, ip after 0.25 hrs by rotorod test; assay type: toxicity, organism-based; set-up: dose 300 mg/kg, route intraperitoneal; conditions: in vivo; how it was run: as §1
Mus musculus [10] = test: Anticonvulsant activity in F1 albino mouse assessed as protection against subcutaneous pentylenetetrazole-induced seizures at 300 mg/kg, ip after 1 hr; assay type: functional, organism-based; set-up: dose 300 mg/kg; how it was run: as §1
Rattus norvegicus [11] = test: Anticonvulsant activity in Sprague-Dawley albino rat assessed as protection against subcutaneous pentylenetetrazole-induced seizures at 50 mg/kg, po after 2 hrs; assay type: functional, organism-based; set-up: dose 50 mg/kg; how it was run: as §2
Adenosine receptor A3 = target: T1, Adenosine receptor A3 (Homo sapiens, UniProt P0DMS8); test: Displacement of [3H]PSB-11 from human recombinant adenosine A3 receptor expressed in CHO cells; assay type: cell-based
T1 sequence (P0DMS8 whole entry): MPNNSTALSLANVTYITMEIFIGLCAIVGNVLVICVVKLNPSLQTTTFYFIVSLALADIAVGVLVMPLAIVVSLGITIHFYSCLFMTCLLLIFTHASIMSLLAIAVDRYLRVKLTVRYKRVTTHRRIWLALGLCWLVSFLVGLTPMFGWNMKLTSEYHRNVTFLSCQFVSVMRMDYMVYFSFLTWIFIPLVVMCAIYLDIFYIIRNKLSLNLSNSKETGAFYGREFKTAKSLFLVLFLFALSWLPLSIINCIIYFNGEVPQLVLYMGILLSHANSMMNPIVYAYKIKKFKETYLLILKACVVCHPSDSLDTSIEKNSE

Rattus norvegicus [12] = species: Rattus norvegicus; test: Selectivity ratio of Ki for adenosine A1 receptor in rat brain cortical membrane to Ki for adenosine A2A receptor in rat brain striatal membrane; assay type: cell membranes
How it was run: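 Ki ratios from radioligand competition binding. Rat A1 used brain cortical membranes and rat A2A used brain striatal membranes. Human A1 and A2A used membranes of CHO cells expressing the receptors. A1 radioligand [³H]CCPA; A2A radioligand [³H]MSX-2. Potent compounds were tested at 6–7 concentrations spanning 3 orders of magnitude.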

Mus musculus [13] = test: Neurotoxicity in F1 albino mouse assessed as minimal motor impairment at 300 mg/kg, ip after 1 hr by rotorod test; assay type: toxicity, organism-based; set-up: dose 300 mg/kg, route intraperitoneal; conditions: in vivo; how it was run: as §1
Adenosine receptor A2b = target: T2, Adenosine receptor A2b (Homo sapiens, UniProt P29275); test: Displacement of [3H]ZM241385 from human adenosine A2B receptor expressed in CHO cells; assay type: cell-based
T2 sequence (P29275 whole entry): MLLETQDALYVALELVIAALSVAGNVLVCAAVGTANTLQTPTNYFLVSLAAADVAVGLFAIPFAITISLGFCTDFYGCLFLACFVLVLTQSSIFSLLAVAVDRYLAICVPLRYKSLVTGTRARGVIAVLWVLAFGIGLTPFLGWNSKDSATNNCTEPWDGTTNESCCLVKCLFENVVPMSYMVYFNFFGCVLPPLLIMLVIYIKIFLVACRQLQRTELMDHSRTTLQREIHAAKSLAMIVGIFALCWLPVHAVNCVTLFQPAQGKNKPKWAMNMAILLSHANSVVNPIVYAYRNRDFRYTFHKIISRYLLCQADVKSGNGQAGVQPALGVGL

Rattus norvegicus [14] = test: Neurotoxicity in Sprague-Dawley albino rat assessed as minimal motor impairment at 30 mg/kg, po after 4 hrs by rotorod test; assay type: toxicity, organism-based; set-up: dose 30 mg/kg, route oral; conditions: in vivo
How it was run: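 Male Sprague-Dawley albino rats (100–150 g), groups of 4, dosed orally with a suspension in 0.5% methylcellulose/water. Neurotoxicity was scored as minimal motor impairment on the rotorod at 0.25, 0.5, 1 and 4 h. Results are reported as animals showing toxicity per animals tested.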

Adenosine receptor A2a [15] = target: Adenosine receptor A2a (Homo sapiens, UniProt P29274); test: Antagonist activity human recombinant adenosine A2A receptor expressed in CHO cells assessed as inhibition of NECA-mediated [3H]cAMP accumulation after 15 mins by liquid scintillation counting; assay type: functional, cell-based
How it was run: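 Stably transfected CHO cells (human A2A), 200,000 cells/well, washed and preincubated 2 h at 37 °C in HBSS (pH 7.3) with 1 U/ml adenosine deaminase. Ro20-1724 (final 40 µM) added for 15 min. NECA dilutions ± a single test concentration in HBSS with 5% DMSO, in triplicate, for 15 min. Hot-lysis; cAMP quantified by [3H]cAMP competition against a standard curve; three separate experiments.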

Mus musculus [16] = test: Anticonvulsant activity in F1 albino mouse assessed as protection against subcutaneous pentylenetetrazole-induced seizures at 300 mg/kg, ip after 0.25 hrs; assay type: functional, organism-based; set-up: dose 300 mg/kg; how it was run: as §1
Mus musculus [17] = test: Neurotoxicity in F1 albino mouse assessed as minimal motor impairment at 300 mg/kg, ip after 0.5 hrs by rotorod test; assay type: toxicity, organism-based; set-up: dose 300 mg/kg, route intraperitoneal; conditions: in vivo; how it was run: as §1
Rattus norvegicus [18] = test: Anticonvulsant activity in Sprague-Dawley albino rat assessed as protection against maximal electroshock-induced seizures at 30 mg/kg, po after 0.5 hrs; assay type: functional, organism-based; set-up: dose 30 mg/kg; how it was run: as §2
Rattus norvegicus [19] = test: Anticonvulsant activity in Sprague-Dawley albino rat assessed as protection against subcutaneous pentylenetetrazole-induced seizures at 50 mg/kg, po after 4 hrs; assay type: functional, organism-based; set-up: dose 50 mg/kg; how it was run: as §2
Mus musculus [20] = test: Anticonvulsant activity in F1 albino mouse assessed as protection against maximal electroshock-induced seizures at 100 mg/kg, ip after 0.25 hrs; assay type: functional, organism-based; set-up: dose 100 mg/kg; how it was run: as §1
Adenosine receptor A2a [21] = target: Adenosine receptor A2a (Rattus norvegicus, UniProt P30543); test: Displacement of [3H]MSX-2 from adenosine A2A receptor in rat brain striatal membrane; assay type: cell membranes
Rattus norvegicus [22] = test: Anticonvulsant activity in Sprague-Dawley albino rat assessed as protection against maximal electroshock-induced seizures at 30 mg/kg, po after 4 hrs; assay type: functional, organism-based; set-up: dose 30 mg/kg; how it was run: as §2

Sequence of Adenosine receptor A2a (Rattus norvegicus, UniProt P30543) (P30543 whole entry): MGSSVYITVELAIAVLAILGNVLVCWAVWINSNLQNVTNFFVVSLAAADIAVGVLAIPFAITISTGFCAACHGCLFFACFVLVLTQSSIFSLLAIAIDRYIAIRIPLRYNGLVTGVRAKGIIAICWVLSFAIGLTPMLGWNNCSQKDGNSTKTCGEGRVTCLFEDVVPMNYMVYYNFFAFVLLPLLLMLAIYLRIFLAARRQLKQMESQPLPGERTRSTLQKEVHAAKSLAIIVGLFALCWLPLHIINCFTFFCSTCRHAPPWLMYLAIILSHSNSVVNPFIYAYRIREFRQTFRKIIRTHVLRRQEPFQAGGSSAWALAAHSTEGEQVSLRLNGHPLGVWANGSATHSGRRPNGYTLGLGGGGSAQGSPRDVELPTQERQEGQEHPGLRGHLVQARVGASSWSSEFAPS
Sequence of Adenosine receptor A2a (Homo sapiens, UniProt P29274) (P29274 whole entry): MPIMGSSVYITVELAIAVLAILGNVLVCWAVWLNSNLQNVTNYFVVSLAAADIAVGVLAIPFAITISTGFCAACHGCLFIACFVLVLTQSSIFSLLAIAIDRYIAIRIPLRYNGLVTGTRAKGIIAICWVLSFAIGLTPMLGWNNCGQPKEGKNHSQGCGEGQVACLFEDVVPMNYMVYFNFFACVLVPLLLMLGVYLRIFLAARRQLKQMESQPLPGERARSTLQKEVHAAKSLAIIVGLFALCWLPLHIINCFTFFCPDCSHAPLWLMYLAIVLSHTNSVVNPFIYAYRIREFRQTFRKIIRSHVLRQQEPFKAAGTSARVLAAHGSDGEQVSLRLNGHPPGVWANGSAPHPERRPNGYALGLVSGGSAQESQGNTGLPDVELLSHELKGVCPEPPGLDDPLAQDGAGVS

pKi (Adenosine receptor A3): < 5.00
Ratio Ki (Rattus norvegicus [12]): 2
pKi (Adenosine receptor A2b): 4.90
Kb (Adenosine receptor A2a [15]): 220 nM
pKi (Adenosine receptor A2a [21]): 6.01
Structure (SMILES): Cn1c(=O)c2c(nc3n2CCCN3CC2CC2)n(C)c1=O
Activity (Mus musculus [1]): Active
Activity (Mus musculus [2]): Active
Activity (Rattus norvegicus [3]): inactive
Activity (Rattus norvegicus [4]): inactive
Activity (Rattus norvegicus [5]): Non-toxic
Activity (Rattus norvegicus [6]): inactive
Activity (Mus musculus [7]): Non-toxic
Activity (Rattus norvegicus [8]): inactive
Activity (Mus musculus [9]): Non-toxic
Activity (Mus musculus [10]): inactive
Activity (Rattus norvegicus [11]): inactive
Activity (Mus musculus [13]): Non-toxic
Activity (Rattus norvegicus [14]): Non-toxic
Activity (Mus musculus [16]): inactive
Activity (Mus musculus [17]): Toxic
Activity (Rattus norvegicus [18]): inactive
Activity (Rattus norvegicus [19]): inactive
Activity (Mus musculus [20]): Active
Activity (Rattus norvegicus [22]): inactive
